Test results reported in ChEMBL document CHEMBL4130549, “Synthesis and bioactivities study of new antibacterial peptide mimics: The dialkyl cationic amphiphiles” (Eur J Med Chem, 2018).
Activity calls are given as the source filed them. The calls are words filed in the database; no cut-off is given here.

Key:
Enterobacteriaceae [1] = assay: Antibacterial activity against NDM-1-producing Enterobacteriaceae isolate N3 after 16 to 20 hrs by broth microdilution method; type: functional
In short: (§1)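 Broth microdilution per CLSI in cation-adjusted Mueller-Hinton broth; 4-6 h cultures (~10⁸ CFU/mL) diluted to ~10⁶ CFU/mL and mixed 1:1 with twofold dilutions of water-dissolved compound (256 to 0.5 µg/mL). Incubated 16-20 h at 37 °C; MIC read visually. Each concentration run in duplicate, whole experiment repeated at least twice. MRSA, KPC and NDM-1 strains were clinical isolates.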

[2] = Hemolytic activity in sheep RBC after 1 hr; type: ADME, cell-based, Ovis aries, Erythrocyte; conditions: sheep red blood cells (erythrocytes)
In short: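 Sheep RBCs suspended at 5% in PBS; 150 µL added to 50 µL compound dilutions (5120 to 10 µg/mL series). Incubated 1 h at 37 °C, then centrifuged; supernatant absorbance read at 540 nm. Lysis (%) = (A−A0)/(Atotal−A0)×100, with untreated 5% RBC as A0 and 0.1% Triton X-100 as total.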

Escherichia coli [3] = assay: Induction of cytoplasmic membrane depolarization in Escherichia coli ATCC 25922 at 20 ug/ml measured every 2 mins for 12 mins by diSC35 staining based fluorescence assay; type: functional, organism-based
In short: (§2)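 Mid-log cells (4–6 h) pelleted, washed and resuspended (~10^8 CFU/mL) in PBS for S. aureus, or in 5 mM HEPES, 5 mM glucose and 100 mM KCl (1:1:1) for E. coli. Preloaded with diSC35 (10 µM, 50 µL), 30 min for S. aureus and 40 min plus EDTA (200 µM, 50 µL) for E. coli. Baseline read 8 min (ex 622/em 670 nm), then compound added to 20 µg/mL final and read every 2 min for 12 min. Water control.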

Enterobacteriaceae [4] = assay: Antibacterial activity against NDM-1-producing Enterobacteriaceae isolate N9 after 16 to 20 hrs by broth microdilution method; type: functional; in short: as §1
Enterobacteriaceae [5] = assay: Antibacterial activity against NDM-1-producing Enterobacteriaceae isolate N4 after 16 to 20 hrs by broth microdilution method; type: functional; in short: as §1
Salmonella enterica = assay: Antibacterial activity against Salmonella enterica after 16 to 20 hrs by broth microdilution method; type: functional; in short: as §1
Staphylococcus aureus [6] = assay: Antibacterial activity against methicillin-resistant Staphylococcus aureus isolate M2 after 16 to 20 hrs by broth microdilution method; type: functional
In short: (§3)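 CLSI broth microdilution in cation-adjusted Mueller-Hinton broth. A 4-6 h culture was diluted to about 10⁶ CFU/mL and mixed 1:1 with twofold compound dilutions (256–0.5 µg/mL before mixing) prepared from aqueous stocks. Plates were incubated at 37 °C for 16-20 h. Each concentration was tested in duplicate, and the experiment was repeated at least twice.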

Klebsiella pneumoniae [7] = assay: Antibacterial activity against carbapenemase-producing Klebsiella pneumoniae isolate K3 after 16 to 20 hrs by broth microdilution method; type: functional; in short: as §1
Staphylococcus aureus [8] = assay: Antibacterial activity against methicillin-resistant Staphylococcus aureus isolate M7 after 16 to 20 hrs by broth microdilution method; type: functional; in short: as §3
Enterococcus faecalis = assay: Antibacterial activity against Enterococcus faecalis after 16 to 20 hrs by broth microdilution method; type: functional; in short: as §1
Klebsiella pneumoniae [9] = assay: Antibacterial activity against carbapenemase-producing Klebsiella pneumoniae isolate K8 after 16 to 20 hrs by broth microdilution method; type: functional; in short: as §1
Staphylococcus aureus [10] = assay: Antibacterial activity against methicillin-resistant Staphylococcus aureus isolate M10 after 16 to 20 hrs by broth microdilution method; type: functional; in short: as §3
Klebsiella pneumoniae [11] = assay: Antibacterial activity against carbapenemase-producing Klebsiella pneumoniae isolate K4 after 16 to 20 hrs by broth microdilution method; type: functional; in short: as §1
Enterobacteriaceae [12] = assay: Antibacterial activity against NDM-1-producing Enterobacteriaceae isolate N5 after 16 to 20 hrs by broth microdilution method; type: functional; in short: as §1
Klebsiella pneumoniae [13] = assay: Antibacterial activity against carbapenemase-producing Klebsiella pneumoniae isolate K6 after 16 to 20 hrs by broth microdilution method; type: functional; in short: as §1
Enterobacteriaceae [14] = assay: Antibacterial activity against NDM-1-producing Enterobacteriaceae isolate N6 after 16 to 20 hrs by broth microdilution method; type: functional; in short: as §1
Enterobacteriaceae [15] = assay: Antibacterial activity against NDM-1-producing Enterobacteriaceae isolate N7 after 16 to 20 hrs by broth microdilution method; type: functional; in short: as §1
Enterobacteriaceae [16] = assay: Antibacterial activity against NDM-1-producing Enterobacteriaceae isolate N2 after 16 to 20 hrs by broth microdilution method; type: functional; in short: as §1
Klebsiella pneumoniae [17] = assay: Antibacterial activity against carbapenemase-producing Klebsiella pneumoniae isolate K9 after 16 to 20 hrs by broth microdilution method; type: functional; in short: as §1
Enterobacteriaceae [18] = assay: Antibacterial activity against NDM-1-producing Enterobacteriaceae isolate N8 after 16 to 20 hrs by broth microdilution method; type: functional; in short: as §1
Klebsiella pneumoniae [19] = assay: Antibacterial activity against carbapenemase-producing Klebsiella pneumoniae isolate K7 after 16 to 20 hrs by broth microdilution method; type: functional; in short: as §1
Staphylococcus aureus [20] = assay: Antibacterial activity against methicillin-resistant Staphylococcus aureus isolate M4 after 16 to 20 hrs by broth microdilution method; type: functional; in short: as §3
Enterobacteriaceae [21] = assay: Antibacterial activity against NDM-1-producing Enterobacteriaceae isolate N10 after 16 to 20 hrs by broth microdilution method; type: functional; in short: as §1
Klebsiella pneumoniae [22] = assay: Antibacterial activity against carbapenemase-producing Klebsiella pneumoniae isolate K1 after 16 to 20 hrs by broth microdilution method; type: functional; in short: as §1
Staphylococcus aureus [23] = assay: Antibacterial activity against methicillin-resistant Staphylococcus aureus isolate M9 after 16 to 20 hrs by broth microdilution method; type: functional; in short: as §3
Klebsiella pneumoniae [24] = assay: Antibacterial activity against carbapenemase-producing Klebsiella pneumoniae after 16 to 20 hrs by broth microdilution method; type: functional; in short: as §1
Escherichia coli [25] = assay: Induction of outer membrane permeabilization in Escherichia coli ATCC 25922 at 20 ug/ml measured every 2 mins for 12 mins by NPN staining based fluorescence assay; type: functional, organism-based
In short: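 Mid-log E. coli (~10^8 CFU/mL) in black plates pre-incubated about 40 min with NPN (10 µM, 50 µL). Baseline read 8 min (ex 350/em 420 nm), then compound added to 20 µg/mL final and fluorescence followed every 2 min for 12 min. Water-treated control.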

Klebsiella pneumoniae [26] = assay: Antibacterial activity against carbapenemase-producing Klebsiella pneumoniae isolate K2 after 16 to 20 hrs by broth microdilution method; type: functional; in short: as §1
Klebsiella pneumoniae [27] = assay: Antibacterial activity against carbapenemase-producing Klebsiella pneumoniae isolate K5 after 16 to 20 hrs by broth microdilution method; type: functional; in short: as §1
Staphylococcus aureus [28] = assay: Antibacterial activity against Staphylococcus aureus ATCC 29213 after 16 to 20 hrs by broth microdilution method; type: functional; in short: as §3
Klebsiella pneumoniae [29] = assay: Antibacterial activity against carbapenemase-producing Klebsiella pneumoniae isolate K10 after 16 to 20 hrs by broth microdilution method; type: functional; in short: as §1
Staphylococcus aureus [30] = assay: Antibacterial activity against methicillin-resistant Staphylococcus aureus isolate M5 after 16 to 20 hrs by broth microdilution method; type: functional; in short: as §3
Escherichia coli [31] = assay: Antibacterial activity against Escherichia coli ATCC 25922 after 16 to 20 hrs by broth microdilution method; type: functional; in short: as §1
Staphylococcus aureus [32] = assay: Antibacterial activity against methicillin-resistant Staphylococcus aureus isolate M1 after 16 to 20 hrs by broth microdilution method; type: functional; in short: as §3
Staphylococcus aureus [33] = assay: Antibacterial activity against methicillin-resistant Staphylococcus aureus isolate M8 after 16 to 20 hrs by broth microdilution method; type: functional; in short: as §3
Staphylococcus aureus [34] = assay: Antibacterial activity against methicillin-resistant Staphylococcus aureus after 16 to 20 hrs by broth microdilution method; type: functional; in short: as §3
Enterobacteriaceae [35] = assay: Antibacterial activity against NDM-1-producing Enterobacteriaceae after 16 to 20 hrs by broth microdilution method; type: functional; in short: as §1
Staphylococcus aureus [36] = assay: Antibacterial activity against methicillin-resistant Staphylococcus aureus isolate M6 after 16 to 20 hrs by broth microdilution method; type: functional; in short: as §3
Enterobacteriaceae [37] = assay: Antibacterial activity against NDM-1-producing Enterobacteriaceae isolate N1 after 16 to 20 hrs by broth microdilution method; type: functional; in short: as §1
Staphylococcus aureus [38] = assay: Induction of cytoplasmic membrane depolarization in Staphylococcus aureus ATCC 29213 at 20 ug/ml measured every 2 mins for 12 mins by diSC35 staining based fluorescence assay; type: functional, organism-based; in short: as §2
Escherichia coli [39] = assay: Induction of inner membrane permeabilization in Escherichia coli ATCC 25922 at 20 ug/ml measured every 2 mins for 12 mins by propidium iodide staining based fluorescence assay; type: functional, organism-based
In short: (§4)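 Mid-log cells (~10^8 CFU/mL) pre-incubated with propidium iodide (10 µM, 50 µL), 30 min for S. aureus and 40 min for E. coli. Fluorescence (ex 535/em 617 nm) read for 8 min, then compound added to 20 µg/mL final and monitored every 2 min for 12 min. Water-treated control.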

Staphylococcus aureus [40] = assay: Antibacterial activity against methicillin-resistant Staphylococcus aureus isolate M3 after 16 to 20 hrs by broth microdilution method; type: functional; in short: as §3
Staphylococcus aureus [41] = assay: Induction of inner membrane permeabilization in Staphylococcus aureus ATCC 29213 at 20 ug/ml measured every 2 mins for 12 mins by propidium iodide staining based fluorescence assay; type: functional, organism-based; in short: as §4

## CCCCCCCCN(CCCCCCCC)C(=O)[C@@H](N)CO.Cl
Enterobacteriaceae [1]
  MIC: 16 µg/mL
[2]
  HC50 at 1 h: > 1000 µg/mL
Escherichia coli [3]
  Activity: Active
Enterobacteriaceae [4]
  MIC: 32 µg/mL
Enterobacteriaceae [5]
  MIC: 16 µg/mL
Salmonella enterica
  MIC: 8 µg/mL
Staphylococcus aureus [6]
  MIC: 4 µg/mL
Klebsiella pneumoniae [7]
  MIC: 32 µg/mL
Staphylococcus aureus [8]
  MIC: 2 µg/mL
Enterococcus faecalis
  MIC: 2 µg/mL
Klebsiella pneumoniae [9]
  MIC: 32 µg/mL
Staphylococcus aureus [10]
  MIC: 2 µg/mL
Klebsiella pneumoniae [11]
  MIC: 32 µg/mL
Enterobacteriaceae [12]
  MIC: 16 µg/mL
Klebsiella pneumoniae [13]
  MIC: 32 µg/mL
Enterobacteriaceae [14]
  MIC: 16 µg/mL
Enterobacteriaceae [15]
  MIC: 32 µg/mL
Enterobacteriaceae [16]
  MIC: 32 µg/mL
Klebsiella pneumoniae [17]
  MIC: 32 µg/mL
Enterobacteriaceae [18]
  MIC: 32 µg/mL
Klebsiella pneumoniae [19]
  MIC: 32 µg/mL
Staphylococcus aureus [20]
  MIC: 4 µg/mL
Enterobacteriaceae [21]
  MIC: 32 µg/mL
Klebsiella pneumoniae [22]
  MIC: 32 µg/mL
Staphylococcus aureus [23]
  MIC: 4 µg/mL
Klebsiella pneumoniae [24]
  MIC: 32 µg/mL
Escherichia coli [25]
  Activity: Active
Klebsiella pneumoniae [26]
  MIC: 32 µg/mL
Klebsiella pneumoniae [27]
  MIC: 32 µg/mL
Staphylococcus aureus [28]
  MIC: 4 µg/mL
Klebsiella pneumoniae [29]
  MIC: 32 µg/mL
Staphylococcus aureus [30]
  MIC: 4 µg/mL
Escherichia coli [31]
  MIC: 8 µg/mL
Staphylococcus aureus [32]
  MIC: 4 µg/mL
Staphylococcus aureus [33]
  MIC: 4 µg/mL
Staphylococcus aureus [34]
  MIC: 2 µg/mL
Enterobacteriaceae [35]
  MIC: 16 µg/mL
Staphylococcus aureus [36]
  MIC: 4 µg/mL
Enterobacteriaceae [37]
  MIC: 32 µg/mL
Staphylococcus aureus [38]
  Activity: Active
Escherichia coli [39]
  Activity: Active
Staphylococcus aureus [40]
  MIC: 4 µg/mL
Staphylococcus aureus [41]
  Activity: Active

## CCCCCCCCN(CCCCCCCC)C(=O)[C@@H](N)C(C)O.Cl (stereo partly specified)
Enterobacteriaceae [1]
  MIC: 64 µg/mL
[2]
  HC50 at 1 h: 268 µg/mL
Escherichia coli [3]
  Activity: Active
Enterobacteriaceae [4]
  MIC: > 64 µg/mL
Enterobacteriaceae [5]
  MIC: 64 µg/mL
Salmonella enterica
  MIC: 64 µg/mL
Staphylococcus aureus [6]
  MIC: 4 µg/mL
Klebsiella pneumoniae [7]
  MIC: 64 µg/mL
Staphylococcus aureus [8]
  MIC: 8 µg/mL
Enterococcus faecalis
  MIC: 8 µg/mL
Klebsiella pneumoniae [9]
  MIC: 64 µg/mL
Staphylococcus aureus [10]
  MIC: 8 µg/mL
Klebsiella pneumoniae [11]
  MIC: 64 µg/mL
Enterobacteriaceae [12]
  MIC: 64 µg/mL
Klebsiella pneumoniae [13]
  MIC: 64 µg/mL
Enterobacteriaceae [14]
  MIC: > 64 µg/mL
Enterobacteriaceae [15]
  MIC: > 64 µg/mL
Enterobacteriaceae [16]
  MIC: > 64 µg/mL
Klebsiella pneumoniae [17]
  MIC: 64 µg/mL
Enterobacteriaceae [18]
  MIC: > 64 µg/mL
Klebsiella pneumoniae [19]
  MIC: 64 µg/mL
Staphylococcus aureus [20]
  MIC: 4 µg/mL
Enterobacteriaceae [21]
  MIC: > 64 µg/mL
Klebsiella pneumoniae [22]
  MIC: 64 µg/mL
Staphylococcus aureus [23]
  MIC: 8 µg/mL
Klebsiella pneumoniae [24]
  MIC: 64 µg/mL
Escherichia coli [25]
  Activity: Active
Klebsiella pneumoniae [26]
  MIC: 64 µg/mL
Klebsiella pneumoniae [27]
  MIC: 64 µg/mL
Staphylococcus aureus [28]
  MIC: 4 µg/mL
Klebsiella pneumoniae [29]
  MIC: 64 µg/mL
Staphylococcus aureus [30]
  MIC: 8 µg/mL
Escherichia coli [31]
  MIC: 16 µg/mL
Staphylococcus aureus [32]
  MIC: 8 µg/mL
Staphylococcus aureus [33]
  MIC: 8 µg/mL
Staphylococcus aureus [34]
  MIC: 8 µg/mL
Enterobacteriaceae [35]
  MIC: 64 µg/mL
Staphylococcus aureus [36]
  MIC: 8 µg/mL
Enterobacteriaceae [37]
  MIC: > 64 µg/mL
Staphylococcus aureus [38]
  Activity: Active
Escherichia coli [39]
  Activity: Active
Staphylococcus aureus [40]
  MIC: 4 µg/mL
Staphylococcus aureus [41]
  Activity: Active
